Assay results taken from ChEMBL document CHEMBL1156638, “Antibacterial cannabinoids from Cannabis sativa: a structure-activity study” (2008).
Converted amounts (≈) assume the structure as drawn.

Assays:
Assay type in all cases: functional
Staphylococcus aureus [1] = assay: Antibacterial activity against […] Staphylococcus aureus SA1199B after 18 hrs
How it was run: (§1)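 Broth microdilution in Mueller-Hinton broth adjusted to 20 mg/L Ca2+ and 10 mg/L Mg2+. Overnight cultures diluted in 0.9% saline to 5 ×10^5 cfu against a MacFarland standard. Compounds serially diluted twofold, inoculum added, incubated 37 °C for 18 h. DMSO (3.125%) control included. MIC taken as lowest concentration with no visible growth, done in duplicate. MTT (5 mg/mL methanolic) used.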

Staphylococcus aureus [2] = assay: Antibacterial activity against tetracycline-resistant Staphylococcus aureus XU212 after 18 hrs; details: XU212, 18 h; how it was run: as §1
Staphylococcus aureus [3] = assay: Antibacterial activity against epidemic methicillin-resistant Staphylococcus aureus 16 after 18 hrs; how it was run: as §1
Staphylococcus aureus [4] = assay: Antibacterial activity against macrolide-resistant Staphylococcus aureus RN4220 after 18 hrs; details: RN4220, 18 h; how it was run: as §1
Staphylococcus aureus [5] = assay: Antibacterial activity against […] Staphylococcus aureus ATCC 25923 after 18 hrs; details: ATCC 25923, 18 h; how it was run: as §1
Staphylococcus aureus [6] = assay: Antibacterial activity against epidemic methicillin-resistant Staphylococcus aureus 15 after 18 hrs; how it was run: as §1

Row | SMILES | MIC (Staphylococcus aureus [1]) [µg/mL] | MIC (Staphylococcus aureus [2]) [µg/mL] | MIC (Staphylococcus aureus [3]) [µg/mL] | MIC (Staphylococcus aureus [4]) [µg/mL] | MIC (Staphylococcus aureus [5]) [µg/mL] | MIC (Staphylococcus aureus [6]) [µg/mL]
1 | CCCCCc1cc(O)c(C/C=C(\C)CCC=C(C)C)c(O)c1C(=O)OC | 64 (≈ 171 µM) | 64 (≈ 171 µM) | – | – | – | –
2 | C=C(C)[C@@H]1CCC(C)=C[C@H]1c1c(O)cc(CCCCC)c(C(=O)OC)c1O | > 128 | > 128 | > 128 | > 128 | > 128 | > 128
3 | C=C(C)[C@@H]1CCC(C)=C[C@H]1c1c(OC)cc(CCCCC)cc1OC | > 128 | > 128 | > 128 | > 128 | > 128 | > 128
4 | C=C(C)[C@@H]1CCC(C)=C[C@H]1c1c(O)cc(O)cc1CCCCC | 1 (≈ 3.18 µM) | 1 (≈ 3.18 µM) | 1 (≈ 3.18 µM) | 1 (≈ 3.18 µM) | 1 (≈ 3.18 µM) | 1 (≈ 3.18 µM)
5 | CCCCCc1cc(O)c(C/C=C(\C)CCC=C(C)C)c(OC)c1 | > 128 | > 128 | > 128 | > 128 | > 128 | > 128
6 | CCCCCc1cc(OC)c(C/C=C(\C)CCC=C(C)C)c(OC)c1 | > 128 | > 128 | > 128 | > 128 | > 128 | > 128
7 | CCCCCc1cc(O)c(C/C=C(\C)CCC=C(C)C)c(O)c1C(=O)OCCc1ccccc1 | > 128 | > 128 | > 128 | > 128 | > 128 | > 128
8 | C=C(C)[C@@H]1CCC(C)=C[C@H]1c1c(O)cc(CCCCC)cc1OC | > 128 | > 128 | > 128 | > 128 | > 128 | > 128
9 | C=C(C)C1CCC(C)=CC1c1c(CCCCC)cc(O)c([C@@H]2C=C(C)CC[C@H]2C(=C)C)c1O (some centres not stated) | > 128 | > 128 | > 128 | > 128 | > 128 | > 128
10 | CCCCCc1cc(O)cc(O)c1C/C=C(\C)CCC=C(C)C | 2 (≈ 6.32 µM) | 0.5 (≈ 1.58 µM) | – | 1 (≈ 3.16 µM) | 1 (≈ 3.16 µM) | 2 (≈ 6.32 µM)
11 | CCCCCc1cc(OC(C)=O)c(C/C=C(\C)CCC=C(C)C)c(OC(C)=O)c1 | > 128 | > 128 | > 128 | > 128 | > 128 | > 128
12 | C=C(C)[C@@H]1CCC(C)=C[C@H]1c1c(OC(C)=O)cc(CCCCC)cc1OC(C)=O | > 128 | > 128 | > 128 | > 128 | > 128 | > 128
13 | C=C(C)[C@@H]1CCC(C)=C[C@H]1c1c(O)cc(CCCCC)c(C(=O)OCCc2ccccc2)c1O | > 128 | > 128 | > 128 | > 128 | > 128 | > 128
14 | CCCCCc1cc(O)c2c(c1)OC(C)(CCC=C(C)C)C=C2 (configuration not stated) [CANNABICHROMENE] | 2 (≈ 6.36 µM) | 1 (≈ 3.18 µM) | 2 (≈ 6.36 µM) | 2 (≈ 6.36 µM) | 2 (≈ 6.36 µM) | 2 (≈ 6.36 µM)
15 | C=C(C)[C@@H]1CCC(C)=C[C@H]1c1c(O)cc(CCCCC)c(C(=O)O)c1O [CANNABIDIOLIC ACID] | 2 (≈ 5.58 µM) | 2 (≈ 5.58 µM) | 2 (≈ 5.58 µM) | 2 (≈ 5.58 µM) | 2 (≈ 5.58 µM) | 2 (≈ 5.58 µM)
16 | C=C(C)[C@@H]1CCC(C)=C[C@H]1c1c(O)cc(CCCCC)cc1O [CANNABIDIOL] | 1 (≈ 3.18 µM) | 1 (≈ 3.18 µM) | 1 (≈ 3.18 µM) | 1 (≈ 3.18 µM) | 0.5 (≈ 1.59 µM) | 1 (≈ 3.18 µM)
17 | CCCCCc1cc(O)c(C/C=C(\C)CCC=C(C)C)c(O)c1C(=O)O [CANNABIGEROLIC ACID] | 4 (≈ 11.1 µM) | 4 (≈ 11.1 µM) | 4 (≈ 11.1 µM) | 2 (≈ 5.55 µM) | 4 (≈ 11.1 µM) | 2 (≈ 5.55 µM)
18 | CCCCCc1cc(O)c(C/C=C(\C)CCC=C(C)C)c(O)c1 [CANNABIGEROL] | 1 (≈ 3.16 µM) | 1 (≈ 3.16 µM) | 1 (≈ 3.16 µM) | 1 (≈ 3.16 µM) | 1 (≈ 3.16 µM) | 2 (≈ 6.32 µM)
19 | CCCCCc1cc(O)c2c(c1)OC(C)(C)c1ccc(C)cc1-2 [CANNABINOL] | 1 (≈ 3.22 µM) | 1 (≈ 3.22 µM) | – | 1 (≈ 3.22 µM) | 1 (≈ 3.22 µM) | 1 (≈ 3.22 µM)
20 | CCCCCc1cc(O)c(C/C=C(\C)CCC(O)C(C)(C)O)c(O)c1 (configuration not stated) [CARMAGEROL] | 32 (≈ 91.3 µM) | 16 (≈ 45.6 µM) | 32 (≈ 91.3 µM) | 32 (≈ 91.3 µM) | 16 (≈ 45.6 µM) | 16 (≈ 45.6 µM)
21 | CCCCCc1cc2c(c(O)c1C(=O)O)[C@@H]1C=C(C)CC[C@H]1C(C)(C)O2 [DELTA9-TETRAHYDROCANNABINOLIC ACID A] | 8 (≈ 22.3 µM) | 8 (≈ 22.3 µM) | 4 (≈ 11.2 µM) | 4 (≈ 11.2 µM) | 4 (≈ 11.2 µM) | 8 (≈ 22.3 µM)
22 | CCCCCc1cc(O)c2c(c1)OC(C)(C)[C@@H]1CCC(C)=C[C@@H]21 [DRONABINOL] | 2 (≈ 6.36 µM) | 1 (≈ 3.18 µM) | 0.5 (≈ 1.59 µM) | 1 (≈ 3.18 µM) | 1 (≈ 3.18 µM) | 2 (≈ 6.36 µM)
23 | CC[C@H]1OC(=O)[C@H](C)[C@@H](O[C@H]2C[C@@](C)(OC)[C@@H](O)[C@H](C)O2)[C@H](C)[C@@H](O[C@@H]2O[C@H](C)C[C@H](N(C)C)[C@H]2O)[C@](C)(O)C[C@@H](C)C(=O)[C@H](C)[C@@H](O)[C@]1(C)O [ERYTHROMYCIN] | 0.25 (≈ 0.341 µM) | > 128 | > 128 | 64 (≈ 87.2 µM) | 0.25 (≈ 0.341 µM) | > 128
24 | CCn1cc(C(=O)O)c(=O)c2cc(F)c(N3CCNCC3)cc21 [NORFLOXACIN] | 32 (≈ 100 µM) | 4 (≈ 12.5 µM) | 128 (≈ 401 µM) | 1 (≈ 3.13 µM) | 1 (≈ 3.13 µM) | 0.5 (≈ 1.57 µM)
25 | Cc1onc(-c2ccccc2)c1C(=O)N[C@@H]1C(=O)N2[C@@H]1SC(C)(C)[C@@H]2C(=O)O [OXACILLIN] | 0.25 (≈ 0.623 µM) | 128 (≈ 319 µM) | > 128 | 0.25 (≈ 0.623 µM) | 0.125 (≈ 0.311 µM) | 32 (≈ 79.7 µM)
26 | Oc1cccc(O)c1 [RESORCINOL] | > 256 | > 256 | > 256 | > 256 | > 256 | > 256
27 | CN(C)[C@@H]1C(O)=C(C(N)=O)C(=O)[C@@]2(O)C(O)=C3C(=O)c4c(O)cccc4[C@@](C)(O)[C@H]3C[C@@H]12 [TETRACYCLINE] | 0.25 (≈ 0.563 µM) | 128 (≈ 288 µM) | 0.125 (≈ 0.281 µM) | 0.25 (≈ 0.563 µM) | 0.25 (≈ 0.563 µM) | 0.125 (≈ 0.281 µM)
28 | CCCCCc1cc(O)cc(O)c1 [WHILE OLIVETOL] | 64 (≈ 355 µM) | 64 (≈ 355 µM) | 64 (≈ 355 µM) | 64 (≈ 355 µM) | 128 (≈ 710 µM) | 64 (≈ 355 µM)
